# Experimental data from ChEMBL document CHEMBL1142089, “High-level telithromycin resistance in a clinical isolate of Streptococcus pneumoniae” (2007).
# Columns and labels:
# Format in all cases: functional
# [1] = system: Streptococcus pneumoniae; experiment: Antimicrobial activity against Streptococcus pneumoniae PC13 isolate with erm(B) mutation
# Procedure, shortened: (§1)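 MIC by agar dilution per CLSI guidelines, also by Etest. Pneumococci grown at 37°C in 5% CO2 on Mueller-Hinton agar with 5% horse blood. Interpreted with CLSI breakpoints; for telithromycin ≤1 μg/ml susceptible, 2 μg/ml intermediate, ≥4 μg/ml resistant.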
# [2] = system: Streptococcus pneumoniae; experiment: Antimicrobial activity against Streptococcus pneumoniae R6 transformants; procedure, shortened: as §1
# [3] = system: Streptococcus pneumoniae; experiment: Antimicrobial activity against Streptococcus pneumoniae BSF-11524 isolate with erm(B) and L4 mutation; procedure, shortened: as §1
# [4] = system: Streptococcus pneumoniae; experiment: Antimicrobial activity against Streptococcus pneumoniae PC13 isolate with L4 mutation; procedure, shortened: as §1
# [5] = system: Streptococcus pneumoniae; experiment: Antimicrobial activity against Streptococcus pneumoniae R6 with L4 mutation; procedure, shortened: as §1
# [6] = system: Streptococcus pneumoniae; experiment: Antimicrobial activity against Streptococcus pneumoniae PC13 isolate with L4 69GTG71 to TPS mutation; procedure, shortened: as §1
# [7] = system: Streptococcus pneumoniae; experiment: Antimicrobial activity against Streptococcus pneumoniae PC13 transformants; procedure, shortened: as §1
# [8] = system: Streptococcus pneumoniae; experiment: Antimicrobial activity against Streptococcus pneumoniae R6 with L4 69GTG71 to TPS mutation; procedure, shortened: as §1
Structure (SMILES),MIC [1],MIC [2],MIC [3],MIC [4],MIC [5],MIC [6],MIC [7],MIC [8]
CN(C)[C@@H]1C(O)=C(C(N)=O)C(=O)[C@@]2(O)C(O)=C3C(=O)c4c(O)cccc4[C@@](C)(O)[C@H]3C[C@@H]12 [TETRACYCLINE],8 µg/mL,0.094 µg/mL,12 µg/mL,12 µg/mL,0.094 µg/mL,8 µg/mL,12 µg/mL,0.06 µg/mL
CC[C@H]1OC(=O)[C@H](C)[C@@H](O[C@H]2C[C@@](C)(OC)[C@@H](O)[C@H](C)O2)[C@H](C)[C@@H](O[C@@H]2O[C@H](C)C[C@H](N(C)C)[C@H]2O)[C@](C)(O)C[C@@H](C)CN(C)[C@H](C)[C@@H](O)[C@]1(C)O [AZITHROMYCIN],> 256 µg/mL,0.25 µg/mL,> 256 µg/mL,> 256 µg/mL,> 256 µg/mL,> 256 µg/mL,> 256 µg/mL,> 256 µg/mL
CC[C@H]1OC(=O)[C@H](C)[C@@H](O[C@H]2C[C@@](C)(OC)[C@@H](O)[C@H](C)O2)[C@H](C)[C@@H](O[C@@H]2O[C@H](C)C[C@H](N(C)C)[C@H]2O)[C@](C)(O)C[C@@H](C)C(=O)[C@H](C)[C@@H](O)[C@]1(C)O [ERYTHROMYCIN],> 256 µg/mL,0.094 µg/mL,> 256 µg/mL,> 256 µg/mL,> 256 µg/mL,> 256 µg/mL,> 256 µg/mL,> 256 µg/mL
CC[C@H]1OC(=O)[C@H](C)C(=O)[C@H](C)[C@@H](O[C@@H]2O[C@H](C)C[C@H](N(C)C)[C@H]2O)[C@](C)(OC)C[C@@H](C)C(=O)[C@H](C)[C@H]2N(CCCCn3cnc(-c4cccnc4)c3)C(=O)O[C@]12C [TELITHROMYCIN],1 µg/mL,0.015 µg/mL,> 256 µg/mL,> 256 µg/mL,0.12 µg/mL,> 256 µg/mL,0.06 µg/mL,0.12 µg/mL
CC[C@H]1OC(=O)[C@H](C)[C@@H](O[C@H]2C[C@@](C)(OC)[C@@H](O)[C@H](C)O2)[C@H](C)[C@@H](O[C@@H]2O[C@H](C)C[C@H](N(C)C)[C@H]2O)[C@](C)(OC)C[C@@H](C)C(=O)[C@H](C)[C@@H](O)[C@]1(C)O [CLARITHROMYCIN],> 256 µg/mL,0.06 µg/mL,> 256 µg/mL,> 256 µg/mL,24 µg/mL,> 256 µg/mL,> 256 µg/mL,24 µg/mL
O=C(N[C@H](CO)[C@H](O)c1ccc([N+](=O)[O-])cc1)C(Cl)Cl [CHLORAMPHENICOL],12 µg/mL,1.5 µg/mL,2 µg/mL,12 µg/mL,2 µg/mL,12 µg/mL,12 µg/mL,2 µg/mL
CCC[C@@H]1C[C@@H](C(=O)N[C@@H]([C@H]2O[C@H](SC)[C@H](O)[C@@H](O)[C@H]2O)[C@H](C)Cl)N(C)C1 [CLINDAMYCIN],> 256 µg/mL,0.06 µg/mL,> 256 µg/mL,> 256 µg/mL,0.125 µg/mL,> 256 µg/mL,> 256 µg/mL,0.094 µg/mL
